Myeloid diff MLP – promotes myeloid progenitor differentiation. ER-HoxA9 myeloid progenitors, lysozyme-GFP differentiation, flow cytometry. calls only at 10 µM. actives 1% (n = 360,000);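 active = normalized GFP-positive differentiation at or above the plate's own cutoff, the solvent-only control mean plus 3 SD; inconclusive = no clear call, values can overlap the other calls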;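 note: cells exposed to compound for four days before flow analysis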
Exocytosis inh – lytic granule exocytosis inhibition. TALL-104 LAMP-1 surface exposure, flow cytometry; cells stimulated with thapsigargin and PMA. inhibition, % at 10 µM. actives 0.66% (n = 360,000). AID 651702;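 active = inhibition above about 55%, limit read from the data; inconclusive = no clear call, values can overlap the other calls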
EBI2 block – antagonists of human EBI2 receptor | P32249 | EBI2 beta-arrestin recruitment, luminescence, 7a,25-OHC stimulated | inhibition, % at 5 µM | actives 0.81% (n = 360,000); in the data active = inhibition above about 38%;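 note: enzyme fragment complementation signal reports receptor beta-arrestin coupling in cells; 0% = agonist plus DMSO wells and 100% = wells without agonist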
Target sequence (P32249 whole entry, looked up, the tested form may be a part): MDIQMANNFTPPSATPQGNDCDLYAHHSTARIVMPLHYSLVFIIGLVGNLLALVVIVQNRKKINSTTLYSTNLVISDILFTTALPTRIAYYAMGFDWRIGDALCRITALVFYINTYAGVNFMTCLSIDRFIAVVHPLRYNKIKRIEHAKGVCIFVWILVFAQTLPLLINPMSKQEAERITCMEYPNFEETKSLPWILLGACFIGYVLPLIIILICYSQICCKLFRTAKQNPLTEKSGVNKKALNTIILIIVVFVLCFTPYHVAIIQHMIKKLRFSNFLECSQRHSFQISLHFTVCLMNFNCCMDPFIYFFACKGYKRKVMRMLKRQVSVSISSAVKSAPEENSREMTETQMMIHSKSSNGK
MC4R barr agon – agonists of human melanocortin 4 receptor (MC4R) beta-arrestin | activation, % at 8.9 µM | U2OS MC4R beta-arrestin complementation, luminescence; percent of melanotan II response, DMSO zero | actives 0.98% (n = 360,000) | P32245;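 active = activation above a per-plate cutoff, the mean activation of sample wells on that plate plus 3 SD, cut at about 8% in these data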
MC4R antag cAMP – blocks human MC4R cAMP signaling. P32245. actives 0.48% (n = 360,000). MC4R-expressing cells, MTII-stimulated cAMP, LANCE TR-FRET. inhibition, % at 6.5 µM;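 active = inhibition above its plate's cutoff, the mean of tested wells on that plate plus 3 SD, cut at about 29% in these data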;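 note: 0% = Melanotan II alone and 100% = Melanotan II plus saturating MCL0020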
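Material: human MC4R-expressing U2OS cells. Probe or stimulus: Melanotan II challenge. Dosing: 6.5 µM single dose. Times: 30-min compound, 1-h challenge, 1-h detection, room temperature. Technique: TR-FRET with Eu-cAMP and labeled anti-cAMP, 671 nm. Replication: singlicate.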
An asterisk follows results filed as active; i = inactive; u = inconclusive; x = no result shown; + = active, no number. An excerpt weighted towards active compounds, which were near 3.7% of everything screened.

SMILES	Myeloid diff MLP	Exocytosis inh	EBI2 block	MC4R barr agon	MC4R antag cAMP
Cc1cc(/C=C2/C(=O)N(C)C(=S)N2C)ccc1N1CCCC1	i	-2.6	7.0	-1.7	12.9
O=C(CCNC(=O)c1ccco1)NNC(=O)c1ccc(Br)cc1	+	-1.8	4.3	1.6	3.5
COc1ccc(C(=O)Nc2ccc(-c3ccc(C)o3)cc2)cc1S(=O)(=O)N1CCOCC1	i	72.4*	-3.8	0.7	6.9
C/C(N)=C(/C#N)C(=O)CN1C(=O)NC(Cc2c[nH]c3ccccc23)C1=O (stereo not drawn)	i	-0.1	-5.3	0.1	2.4
CN(N=Nc1ccc([N+](=O)[O-])cc1)c1ccccc1	i	1.4	1.8	8.3*	-0.4
CCCCCCCCOC(=O)CCc1c(C)[nH]c(=S)[nH]c1=O	i	7.2	6.6	9.0*	1.2
CCCCCc1ccc(OCCOCCn2c[n+](C)c3ccccc32)c(CCCCC)c1	i	39.6	11.4	17.4*	-7.7
C=C(CN(C)C)C(=O)c1cc(C)ccc1C	x	34.5	2.1	-4.4	47.5*
COc1cc(/C=C/c2ccc3cccc(O)c3n2)cc(OC)c1OC	x	7.3	61.6*	-2.3	-17.6
Cc1nc(-c2ccc(F)cc2)c(CC(=O)N2CCN(S(=O)(=O)c3cccc([N+](=O)[O-])c3)CC2)s1	+	-0.9	2.1	2.0	-6.1
COc1ccc(N2CCN(C(=O)c3ccc(S(=O)(=O)N4CCOCC4)cc3)CC2)cc1	+	-1.4	19.4	0.5	11.6
O=C(CSc1ccc(-c2ccc(-n3cccn3)cc2)nn1)Nc1ccccc1F	i	2.0	-6.8	10.7*	1.6
O=C(Nc1nnc(-c2ccco2)o1)c1ccc([N+](=O)[O-])s1	+	-1.5	-6.3	-2.8	7.0
CCCCN1/C(=C/c2ccc3ccccc3[n+]2CC)Sc2ccccc21	+	73.9*	-8.9	-0.3	-13.7
O=C1NC[C@H](c2ccccc2)OC(=O)[C@H](Cc2ccc(F)cc2)CC/C=C/C[C@@H]1CC(=O)N(CCO)Cc1ccccc1	+	4.3	5.4	-0.7	19.4
COc1ccc(S(=O)(=O)N(C)C[C@H]2Oc3ccc(NS(=O)(=O)c4cccs4)cc3C(=O)N([C@H](C)CO)C[C@@H]2C)cc1	+	1.1	1.2	-0.5	4.0
CCCCCCCCCCCCCCCC[N+](C)(C)CCN(Cc1ccc(OC)cc1)c1ncccn1	x	30.5	-4.8	11.8*	42.9*
CC(C)(C)c1cc(S(=O)(=O)CCc2ccncc2)cc(C(C)(C)C)c1F	i	37.0	27.4	1.0	5.4
COc1ccc(-c2csc(C(C)(O)c3cccnc3)n2)cc1 (stereo not drawn)	i	9.7	1.9	-0.1	-3.4
CCNC(=O)C1(C)CCN(C(=O)c2ccc(C(F)(F)F)cc2)C1 (stereo not drawn)	i	-1.2	-4.7	0.4	-3.6
c1ccc(Nc2ccc3c4c(cccc24)CC3)cc1	+	1.6	8.7	-2.1	1.7
CC12CCC(O)CC1=CCC1C2CCC2(C)c3[nH]ncc3CC12 (stereo not drawn)	i	22.0	-0.7	-0.6	10.3
COC(=O)[C@]12CCCCC=C1N(Cc1ccco1)C(=O)[C@H](CC(=O)N1CCCCC1)C2	i	-1.9	-5.7	x	x
Nc1ccn([C@@H]2O[C@H](CNCc3cccc(OC4CCCC4)c3)[C@@H](O)[C@H]2O)c(=O)n1	i	2.2	4.8	-0.2	0.8
Cc1c(-c2ccccc2)oc2c(C(=O)N3CCN(c4ccc([N+](=O)[O-])cc4)CC3)cccc2c1=O	i	90.4*	31.4	-1.4	14.6
SMILES	Myeloid diff MLP	Exocytosis inh	EBI2 block	MC4R barr agon	MC4R antag cAMP
Cc1cc(N/N=C/c2ccccc2O)nc(-c2ccccc2O)n1	i	-2.7	19.7	-1.1	-0.1
COc1ccc(S(=O)(=O)N(C)C[C@H]2Oc3ccc(NS(=O)(=O)c4ccccc4)cc3C(=O)N([C@H](C)CO)C[C@@H]2C)cc1	i	-3.1	-10.1	0.5	-0.9
Cc1c(C(=O)N2CCN(c3ccc([N+](=O)[O-])cc3)CC2)oc2ccccc12	i	-0.2	0.8	-0.2	-4.1
COC[C@H]1CCCN1c1ccc2c(c1)O[C@H](COCc1ccccc1)CN([C@H](C)c1ccccc1)S2(=O)=O	i	-5.1	23.3	x	x
N/C(=N\OC(=O)c1ccccc1Br)c1ccc([N+](=O)[O-])cc1	i	-4.0	-7.2	8.6*	-16.4
O=C(/C=C/c1ccc2ccccc2n1)c1cc(Br)ccc1O	+	5.5	-0.7	1.6	15.2
Cc1ccc(-c2nc(=S)c3c(n2Cc2ccco2)CC(C)(C)OC3)cc1	i	61.1*	18.5	-0.3	24.2
CCc1c(C)[nH]n(-c2nc(-c3ccccc3)cs2)c1=O	i	-3.4	1.4	-3.0	4.6
Oc1oc(-c2ccco2)nc1C=Nc1cccc(Cl)c1	i	-2.0	2.7	0.6	-6.9
COc1ccc([N+](=O)[O-])cc1C1NN=C(c2ccccc2O)S1 (stereo not drawn)	i	0.7	6.8	10.5*	2.5
Cc1ccc(COc2ccc(/C=N/NC(=O)c3nnn(-c4nonc4N)c3COc3ccc(F)cc3)cc2)cc1	i	-4.6	18.4	-1.9	2.7
CCCOc1ccc(OC(=O)Cc2ccc(OC)c(S(=O)(=O)N3CCOCC3)c2)cc1	+	-3.8	-8.4	-1.6	15.2
COc1ccc(S(=O)(=O)NNC(=S)NCCc2ccccc2)c(OC)c1	i	3.3	-4.3	-4.6	6.3
Cc1ccc(S(=O)(=O)NCCC(=O)O)cc1	i	1.9	-18.7	5.8	0.8
COc1ccc(CC(N)c2csc(NC(=O)c3cccc(OC(F)(F)F)c3)n2)cc1 (stereo not drawn)	i	22.8	-2.2	8.9*	-12.0
CCc1ccc(C(=O)/C=C/c2ccc([N+](=O)[O-])o2)cc1	i	32.6	15.8	0.8	12.2
Cc1nc(C)n(C(C)CNS(=O)(=O)c2ccc(C)c(C)c2)n1 (stereo not drawn)	x	-12.3	-4.0	0.0	4.8
COc1ccc(S(=O)(=O)N2CCOC23CCN(S(=O)(=O)c2cc(F)ccc2F)CC3)cc1	i	12.8	6.1	-5.4	13.0
Cc1cccc(C2(c3cccc(C)c3)OC(=O)c3ccccc32)c1	+	4.6	6.8	1.4	-3.3
CCOc1ccc(NC(=S)Nc2ccc3nsnc3c2)cc1	u	36.9	52.7*	5.1	-14.2
COc1ccc(N2C(=O)c3ccccc3NC(=O)C2C(=O)Nc2ccc(N3CCOCC3)cc2)cc1 (stereo not drawn)	i	-6.7	0.4	x	x
Cn1nc(-c2ccc(Cl)cc2)c2cc(C(=O)NC3CC3)sc21	i	10.6	21.6	3.6	-0.6
CN(C)/C=C1\C(=O)Nc2ccccc21	i	-1.7	-6.2	1.2	2.5
COc1cc(C2C(C#N)=C(C)NC3=C2C(=O)c2ccccc23)cc(OC)c1OC (stereo not drawn)	+	-1.4	-1.4	-3.4	-28.7

Screens deposited in PubChem BioAssay by several laboratories.
